Active and inactive are the calls of the source. The calls are words filed in the database; no cut-off is given here.
Tests used:
[1] = tested on: Mycobacterium tuberculosis; assay: Antimycobacterial activity against Mycobacterium tuberculosis H37Rv; type: functional, organism-based
Pseudomonas aeruginosa = assay: Antimicrobial activity against Pseudomonas aeruginosa after 24 hrs by broth micro dilution method; type: functional
In short: (§1)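 Broth microdilution per NCCLS guidelines: 2-fold serial dilutions in RPMI-1640 buffered to pH 7.5 with 0.165 M MOPS, final 0.5–128 µg/mL. Inocula from 24 h tryptic soy agar cultures at 37 °C, final 10^3/10^4 cells per mL. Kanamycin and polymyxin B as controls. Incubated 24 h at 37 °C, OD 600 nm; MIC is lowest concentration giving complete (90%) growth inhibition.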

HTB-129 = assay: (§2) Cytotoxicity against human HTB-129 cells after 72 hrs by MTT assay; type: functional, cell-based
In short: (§3)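 HTB-129 breast carcinoma cells kept in Leibovitz's L-15 with 2 mM L-glutamine, insulin 0.01 mg/mL, 10% FBS, penicillin/streptomycin, 37 °C in air. Seeded at 1 × 10^5 cells/mL, 24 h before dosing. Compounds in DMSO, serially diluted in medium from 200 to 1.76 µg/mL. Exposure 72 h, then MTT 3 h, DMSO solubilization, read at 570 nm. Viability as percent of untreated controls; IC50 fitted.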

Staphylococcus aureus = assay: Antimicrobial activity against Staphylococcus aureus after 24 hrs by broth micro dilution method; type: functional; in short: as §1
Escherichia coli = assay: Antimicrobial activity against Escherichia coli after 24 hrs by broth micro dilution method; type: functional; in short: as §1
Candida albicans [2] = assay: Antimicrobial activity against Candida albicans at 8 ug/disk; type: functional; conditions: read-out: IZ
[3] = as §2; type: functional, cell-based; conditions: HTB-129, 72 h; in short: as §3
Candida albicans [4] = assay: Antimicrobial activity against Candida albicans at 40 ug/disk; type: functional, organism-based

C=CC(C)(C)[C@]12C=C(OC)C(=O)N3/C(=C/c4c[nH]cn4)C(=O)N[C@@]31N(OC)c1ccccc12
inhibition [1]: inactive

COc1ccc2c3c1C(=O)CC(C)(C)N3C(=O)[C@@]21C[C@@]2([N+](=O)[O-])CN3CCC[C@@H]3C[C@H]2C1(C)C
inhibition (Pseudomonas aeruginosa): inactive | inhibition (HTB-129): inactive | inhibition (Staphylococcus aureus): inactive | inhibition (Escherichia coli): inactive | inhibition [1]: inactive

COc1ccc2c3c1C(=O)CC(C)(C)N3C(=O)[C@@]21C[C@]2([N+](=O)[O-])CN3CCC[C@@H]3C[C@H]2C1(C)C
inhibition (Pseudomonas aeruginosa): inactive | inhibition (HTB-129): inactive | inhibition (Staphylococcus aureus): inactive | inhibition (Escherichia coli): inactive | inhibition [1]: inactive

C[C@@H]1[C@H](O)[C@@H](C)/C=C/C=C/C=C/C=C/C=C/C=C/C=C/[C@H](O[C@@H]2O[C@H](C)[C@@H](O)[C@H](N)[C@@H]2O)C[C@@H]2O[C@](O)(C[C@@H](O)C[C@@H](O)[C@H](O)CC[C@@H](O)C[C@@H](O)CC(=O)O[C@H]1C)C[C@H](O)[C@H]2C(=O)O [AMPHOTERICIN B]
zone of inhibition at 8 µg/disc (Candida albicans [2]): 20 mm

CC1(C)CC(=O)c2c(ccc3c2NC(=O)[C@]32C[C@@]3([N+](=O)[O-])CN4CCC[C@H]4C[C@@H]3C2(C)C)O1.O=C(O)C(F)(F)F [CITRINALIN A]
MIC (Pseudomonas aeruginosa): > 32 µg/mL | IC50 [3]: 174 µM | MIC (Staphylococcus aureus): > 32 µg/mL | MIC (Escherichia coli): > 32 µg/mL | inhibition (Candida albicans [4]): inactive

CC1(C)CC(=O)c2c(ccc3c2NC(=O)[C@]32C[C@@]3([N+](=O)[O-])CN4CCC[C@@H]4C[C@@H]3C2(C)C)O1.O=C(O)C(F)(F)F [CITRINALINE B]
MIC (Pseudomonas aeruginosa): > 32 µg/mL | IC50 [3]: 194 µM | MIC (Staphylococcus aureus): > 32 µg/mL | MIC (Escherichia coli): > 32 µg/mL | inhibition (Candida albicans [4]): inactive
